Experiment: Lipophilicity, modified shake flask octanol-water partition
Format: physicochemical
Conditions: chloride salts, 50 µM, 1-octanol/water, room temperature
Outline: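 1-Octanol and water were mutually pre-saturated by shaking for 24 h at room temperature. Test compound at 50 µM in water-saturated octanol was mixed with an equal volume of octanol-saturated water, hand-shaken 200 times and centrifuged (11,000 rpm, 2 min). Each layer was quantified by absorbance against standard curves.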

Octanol-water partition coefficient (log Po/w): < −3
SMILES: [Cl][Ru][Cl].c1ccc(-c2ccccn2)nc1.c1ccc(-c2ccccn2)nc1.c1ccc(-c2ccccn2)nc1 [[Ru(bpy)3]Cl2, reference compound]
